These results are taken from ChEMBL document CHEMBL4196085, “Structure-guided design of potent and permeable inhibitors of MERS coronavirus 3CL protease that utilize a piperidine moiety as a novel design element” (Eur J Med Chem, 2018).

The structures appear in SMILES notation.

Data set [1] deals with Replicase polyprotein 1ab (Middle East respiratory syndrome-related coronavirus (isolate UnitedKingdom/H123990006/2012) (Betacoronavirus England 1) (Humancoronavirus EMC), UniProt K9N7C7). The data set can be described thus: Inhibition of Middle East respiratory syndrome-related coronavirus 3CL protease using Dabcyl-KTSAVLQ/SGFRKME-Edans as substrate incubated for 30 mins followed by substrate addition measured after 1 hr by FRET assay. A digest of the protocol:
(§1)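 Purified recombinant 3CLpro of FIPV, MERS-CoV or SARS-CoV was preincubated 30 min at 37 °C with serial compound dilutions or DMSO. Buffer: 20 mM HEPES pH 8, 200 mM NaCl, 0.4 mM EDTA, 60% glycerol, 6 mM DTT. Substrate was then added and fluorescence read 1 h later (ex 360/em 460 nm), minus no-protease background. IC50 came from variable-slope fits, at least two determinations.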

In data set [2] the target is Replicase polyprotein 1ab (Feline coronavirus (strain FIPV WSU-79/1146) (FCoV), UniProt Q98VG9). In words: Inhibition of Feline infectious peritonitis virus 3CL protease using Dabcyl-KTSAVLQ/SGFRKME-Edans as substrate incubated for 30 mins followed by substrate addition measured after 1 hr by FRET assay. A digest of the protocol: as §1
The target in data set [3] is Replicase polyprotein 1ab (Severe acute respiratory syndrome-related coronavirus, UniProt P0C6X7). In words: Inhibition of SARS coronavirus 3CL protease using Dabcyl-KTSAVLQ/SGFRKME-Edans as substrate incubated for 30 mins followed by substrate addition measured after 1 hr by FRET assay. A digest of the protocol: as §1
Data set [4] can be described thus: Cytotoxicity against African green monkey Vero81 cells assessed as reduction in cell viability after 72 hrs by CytoTox 96 nonradioactive cytotoxicity assay. The data set is classed as cell-based. Conditions: chlorocebus sabaeus. Summed up:
(§2)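 Confluent Vero81, CRFK or CCL9.1 cells were exposed to compound at 1–100 μM for 72 h. Cytotoxicity was read with the CytoTox 96 nonradioactive kit. CC50 was taken as the dose giving 50% cell death, averaged over at least two determinations.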

Data set [5] is described as follows: Cytotoxicity against mouse CCL-9.1 assessed as reduction in cell viability after 72 hrs by CytoTox 96 nonradioactive cytotoxicity assay. The note with it: CCL-9.1 cells. A digest of the protocol: as §2
In data set [6] the test system is Feline infectious peritonitis virus. The data set can be described thus: Antiviral activity against Feline infectious peritonitis virus infected in […] cells assessed as reduction in viral titer after 48 hrs. The data set is classed as functional, organism-based. The note with it: Alphacoronavirus 1, 48 h.
Data set [7] in a line: Cytotoxicity against cat CRFK cells assessed as reduction in cell viability after 72 hrs by CytoTox 96 nonradioactive cytotoxicity assay. In kind it is cell-based, Felis catus. Summed up: as §2
Data set [8] is described as follows: Selectivity index, ratio of CC50 for African green monkey Vero81 cells to IC50 for Middle East respiratory syndrome-related coronavirus. In kind it is toxicity. The note with it: read-out: Ratio CC50/IC50.
Data set [9] relates to Middle East respiratory syndrome-related coronavirus. In words: Antiviral activity against Middle East respiratory syndrome-related coronavirus infected in African green monkey Vero81 cells assessed as reduction in viral titer after 48 hrs. In kind it is functional, organism-based.

Sequence of Replicase polyprotein 1ab (Middle East respiratory syndrome-related coronavirus (isolate UnitedKingdom/H123990006/2012) (Betacoronavirus England 1) (Humancoronavirus EMC), UniProt K9N7C7) (K9N7C7 3248-3553 limits assumed): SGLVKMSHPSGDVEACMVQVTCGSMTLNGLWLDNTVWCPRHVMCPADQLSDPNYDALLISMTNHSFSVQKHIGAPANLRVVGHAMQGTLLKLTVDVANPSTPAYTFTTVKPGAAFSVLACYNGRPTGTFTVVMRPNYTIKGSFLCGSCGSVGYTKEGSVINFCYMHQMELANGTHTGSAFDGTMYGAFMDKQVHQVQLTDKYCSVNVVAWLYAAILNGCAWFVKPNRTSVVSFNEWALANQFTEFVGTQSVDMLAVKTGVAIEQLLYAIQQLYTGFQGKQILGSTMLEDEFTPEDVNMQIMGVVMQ
Sequence of Replicase polyprotein 1ab (Feline coronavirus (strain FIPV WSU-79/1146) (FCoV), UniProt Q98VG9) (Q98VG9 2904-3205 limits assumed): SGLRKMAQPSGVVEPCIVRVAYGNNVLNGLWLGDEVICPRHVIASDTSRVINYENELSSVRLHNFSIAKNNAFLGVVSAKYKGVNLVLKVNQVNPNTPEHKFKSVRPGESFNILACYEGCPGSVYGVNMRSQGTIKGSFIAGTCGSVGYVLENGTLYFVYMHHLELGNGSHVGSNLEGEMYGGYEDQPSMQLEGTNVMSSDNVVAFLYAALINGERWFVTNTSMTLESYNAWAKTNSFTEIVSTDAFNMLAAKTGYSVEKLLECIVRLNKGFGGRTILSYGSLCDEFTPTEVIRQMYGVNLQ

Regarding `CCC1(OC(=O)N[C@@H](CC(C)C)C(=O)N[C@H](C=O)C[C@@H]2CCNC2=O)CCN(C(=O)OC(C)(C)C)CC1`, the 50% inhibitory concentration (IC50) (in general, the point on the concentration scale where inhibition reaches its midpoint) in [1] is 6.1 µM; in [2] it was 5.5 µM; in [3], 5.5 µM.
In the case of `CCC1(OC(=O)N[C@@H](CC(C)C)C(=O)N[C@@H](C[C@@H]2CCNC2=O)C(O)S(=O)(=O)O)CCN(C(=O)OC(C)(C)C)CC1` (some centres not stated), the half-maximal inhibitory concentration (IC50) turned out to be 7.5 µM in data set [1], 6.7 µM in [2] and 4.1 µM in [3].
As to `CC(C)C[C@H](NC(=O)OC1(Cc2ccccc2)CCN(C(=O)OC(C)(C)C)CC1)C(=O)N[C@H](C=O)C[C@@H]1CCNC1=O`, the figures for the IC50 in [1], in [2] and in [3] were 0.8 µM, 1.6 µM and 5.2 µM, respectively.
On to `CCOC(=O)N1CCC(OC(=O)N[C@@H](CC(C)C)C(=O)N[C@H](C=O)C[C@@H]2CCNC2=O)CC1`, for which the half-maximal inhibitory concentration (IC50) in data set [1] was determined as 0.6 µM; in data set [2], 1.3 µM; in [3], 3.2 µM.
In the same order, the values of `CCOC(=O)N1CCC(OC(=O)N[C@@H](CC(C)C)C(=O)N[C@@H](C[C@@H]2CCNC2=O)C(O)S(=O)(=O)O)CC1` (some centres not stated) are 0.5 µM, 1.1 µM and 8.8 µM.
For `CC(C)C[C@H](NC(=O)OC1(Cc2ccccc2)CCN(S(C)(=O)=O)CC1)C(=O)N[C@@H](C[C@@H]1CCNC1=O)C(O)S(=O)(=O)O` (some centres not stated) the same measures were 0.9 µM, 1.1 µM and 4.3 µM.
In the same order, the values of `CC(C)C[C@H](NC(=O)OC1CCN(C(=O)OC(C)(C)C)CC1)C(=O)N[C@H](C=O)C[C@@H]1CCNC1=O` are 0.6 µM, 0.8 µM and 2.1 µM.
In the case of `CC(C)C[C@H](NC(=O)OC1CCN(C(=O)OC(C)(C)C)CC1)C(=O)N[C@@H](C[C@@H]1CCNC1=O)C(O)S(=O)(=O)O` (some centres not stated), the cytotoxic concentration (CC50) at 72 h in [4], in [5] and in data set [7] was greater than 100 µM each time. The IC50 was 0.4 µM in data set [1], 2.4 µM in data set [2] and 5.1 µM in [3]. Further, the EC50 (usually the concentration needed to bring the measured effect to its halfway point) in data set [6] was found to be 1.5 µM; in [9], 0.5 µM. In addition, in data set [8], the selectivity ratio was greater than 250.
As for `CC(C)C[C@H](NC(=O)OC1(Cc2ccccc2)CCN(S(C)(=O)=O)CC1)C(=O)N[C@H](C=O)C[C@@H]1CCNC1=O`, the 50% inhibitory concentration (IC50) in data set [1] came to 0.7 µM; in data set [2] it was 0.8 µM; in [3] it was 3.9 µM.
For `CC(C)C[C@H](NC(=O)OC1CCN(S(C)(=O)=O)CC1)C(=O)N[C@@H](C[C@@H]1CCNC1=O)C(O)S(=O)(=O)O` (some centres not stated) the same measures were 0.6 µM, 2.3 µM and 42.1 µM.
With `CC(C)C[C@H](NC(=O)OC1(Cc2ccccc2)CCN(C(=O)OC(C)(C)C)CC1)C(=O)N[C@@H](C[C@@H]1CCNC1=O)C(O)S(=O)(=O)O` (some centres not stated), the half-maximal cytotoxic concentration (CC50) at 72 h in data set [4], in [5] and in data set [7] was greater than 100 µM in each case. Further, the concentration for half-maximal inhibition (IC50) in data set [1] stood at 0.7 µM; in [2], 2.1 µM; in [3] it was 6.3 µM. The EC50 was 0.1 µM in data set [6] and 0.8 µM in data set [9].
Consider `CC(C)C[C@H](NC(=O)OC1CCN(S(C)(=O)=O)CC1)C(=O)N[C@H](C=O)C[C@@H]1CCNC1=O`, for which the results for the IC50 in [1], in [2] and in data set [3] were 0.7 µM, 3.5 µM and 28.8 µM, respectively.
